Converted amounts (≈) assume the structure as drawn.
Experiments:
[1] = species on record: Oryctolagus cuniculus; test: Cardiotoxicity in rabbit ventricular wedge assessed as cardiovascular issues upto 10 uM; format: toxicity, Cardiac ventricle
[2] = in vivo; conditions: CD, rat, iv, 1 mg/kg
[3] = Equilibrium solubility of the compound in fed-state simulated intestinal fluid at pH 6.5 after 24 hrs by HPLC analysis; format: physicochemical
Summary of the method: (§1)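 Solid compound was equilibrated 24 h in the stated medium: water, SGF pH 1.6, FeSSIF pH 6.5, FaSSIF pH 6.5 or saline. Dissolved compound was quantified by HPLC.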

[4] = species on record: Oryctolagus cuniculus; test: Cardiotoxicity in rabbit assessed as effect on cardiac repolarization; format: toxicity, Heart
[5] = molecular target: C-X-C chemokine receptor type 4 (Homo sapiens, UniProt P61073); test: Antagonist activity at CXCR4 receptor (unknown origin) by [35S]GTPgammaS binding assay; format: functional
Chain of C-X-C chemokine receptor type 4 (P61073 whole entry): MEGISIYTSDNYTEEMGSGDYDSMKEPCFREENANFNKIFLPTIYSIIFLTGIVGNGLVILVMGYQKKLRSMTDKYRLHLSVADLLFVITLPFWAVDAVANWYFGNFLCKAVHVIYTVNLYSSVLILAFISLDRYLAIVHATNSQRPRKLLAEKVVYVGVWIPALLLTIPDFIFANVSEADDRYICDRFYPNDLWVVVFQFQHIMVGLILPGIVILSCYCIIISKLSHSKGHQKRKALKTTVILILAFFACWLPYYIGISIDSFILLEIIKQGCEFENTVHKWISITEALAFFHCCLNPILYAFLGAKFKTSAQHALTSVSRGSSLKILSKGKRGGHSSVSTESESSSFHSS

[6] = molecular target: C-C chemokine receptor type 5 (Homo sapiens, UniProt P51681); test: Antagonist activity at CCR5 receptor (unknown origin) by [35S]GTPgammaS binding assay; format: functional
Chain of C-C chemokine receptor type 5 (P51681 whole entry): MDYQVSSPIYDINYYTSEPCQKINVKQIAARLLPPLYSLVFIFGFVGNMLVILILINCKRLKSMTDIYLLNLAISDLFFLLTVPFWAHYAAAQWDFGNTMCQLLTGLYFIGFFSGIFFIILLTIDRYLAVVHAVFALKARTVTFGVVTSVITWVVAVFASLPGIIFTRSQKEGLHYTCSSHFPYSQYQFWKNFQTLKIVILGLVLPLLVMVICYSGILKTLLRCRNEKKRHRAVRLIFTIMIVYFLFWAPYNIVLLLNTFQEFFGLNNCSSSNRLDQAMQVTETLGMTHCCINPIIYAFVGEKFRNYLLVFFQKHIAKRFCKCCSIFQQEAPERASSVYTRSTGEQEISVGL

[7] = Equilibrium solubility of the compound in simulated gastric fluid at pH 1.6 after 24 hrs by HPLC analysis; format: physicochemical; summary of the method: as §1
[8] = Oral bioavailability in Beagle dog at 1 mg/kg; format: ADME, organism-based, Canis lupus familiaris; conditions: in vivo
[9] = Equilibrium solubility of the compound in Britton-Robinson buffer at pH 7 after 24 hrs by HPLC analysis; format: physicochemical
Summary of the method: (§2)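 Solid compound was equilibrated 24 h in Britton–Robinson buffer at the stated pH. Dissolved compound was quantified by HPLC.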

[10] = Equilibrium solubility of the compound in Britton-Robinson buffer at pH 2 after 24 hrs by HPLC analysis; format: physicochemical; summary of the method: as §2
[11] = species on record: Oryctolagus cuniculus; test: Cardiotoxicity in rabbit assessed as effect on contractility; format: toxicity
[12] = Kinetic solubility of the compound in PBS using MeOH at pH 7.4 by NMR analysis; format: physicochemical; conditions: read-out: Kinetic_solubility
[13] = test system: Salmonella typhimurium; test: Genotoxicity in Salmonella typhimurium by Ames test; format: toxicity, organism-based; conditions: salmonella enterica subsp. enterica serovar typhimurium
[14] = test system: HepG2; test: Cytotoxicity in human HepG2 cells assessed as effect on mitochondria; format: cell-based
[15] = molecular target: T1, C-C chemokine receptor type 10 (Homo sapiens, UniProt P46092); test: Antagonist activity at CCR10 receptor (unknown origin) by [35S]GTPgammaS binding assay; format: functional
T1 sequence (P46092 whole entry): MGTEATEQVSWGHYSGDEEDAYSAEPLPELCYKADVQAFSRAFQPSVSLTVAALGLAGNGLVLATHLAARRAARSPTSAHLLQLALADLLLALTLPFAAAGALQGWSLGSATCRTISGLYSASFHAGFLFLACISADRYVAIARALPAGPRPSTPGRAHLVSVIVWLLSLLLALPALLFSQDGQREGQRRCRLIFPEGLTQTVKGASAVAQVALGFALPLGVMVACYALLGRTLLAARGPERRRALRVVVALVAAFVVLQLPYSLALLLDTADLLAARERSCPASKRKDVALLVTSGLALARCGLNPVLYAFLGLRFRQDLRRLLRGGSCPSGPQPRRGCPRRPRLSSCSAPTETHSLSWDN

[16] = Plasma protein binding in Beagle dog by equilibrium dialysis technique; format: ADME, cell-free, Canis lupus familiaris; conditions: read-out: PPB
Summary of the method: (§3)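 Rapid equilibrium dialysis in CD rat, beagle dog or human plasma, with compound at a nominal 1 μg/mL; n = 3.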

[17] = test system: Rattus norvegicus; test: Toxicity in rat assessed as effect on body temperature at 30 to 300 mg/kg, po; format: organism-based; design: dose 30-300 mg/kg, route oral; conditions: in vivo
Summary of the method: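 Conscious rats were given oral doses of 30, 100 and 300 mg/kg. Body temperature, cardiovascular and electrocardiographic parameters were monitored.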

[18] = molecular target: T2, C-X-C chemokine receptor type 2 (Homo sapiens, UniProt P25025); test: Antagonist activity at CXCR2 receptor (unknown origin) by [35S]GTPgammaS binding assay; format: functional
T2 sequence (P25025 whole entry): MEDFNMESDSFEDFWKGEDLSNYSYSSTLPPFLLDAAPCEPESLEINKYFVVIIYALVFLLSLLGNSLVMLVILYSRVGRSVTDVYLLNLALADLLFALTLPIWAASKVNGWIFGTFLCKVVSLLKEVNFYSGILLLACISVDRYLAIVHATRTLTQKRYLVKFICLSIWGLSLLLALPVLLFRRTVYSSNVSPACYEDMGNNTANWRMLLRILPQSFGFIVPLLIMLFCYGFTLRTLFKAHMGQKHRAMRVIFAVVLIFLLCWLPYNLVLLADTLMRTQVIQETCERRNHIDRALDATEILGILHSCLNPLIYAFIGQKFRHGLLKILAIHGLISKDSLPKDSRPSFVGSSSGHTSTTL

[19] = Equilibrium solubility of the compound in Britton-Robinson buffer at pH 10 after 24 hrs by HPLC analysis; format: physicochemical; summary of the method: as §2
[20] = Plasma protein binding in human by equilibrium dialysis technique; format: ADME, cell-free; conditions: read-out: PPB (converted); summary of the method: as §3
[21] = molecular target: C-C chemokine receptor type 2 (Homo sapiens, UniProt P41597); test: Antagonist activity at CCR2 receptor (unknown origin) by [35S]GTPgammaS binding assay; format: functional
Chain of C-C chemokine receptor type 2 (P41597 whole entry): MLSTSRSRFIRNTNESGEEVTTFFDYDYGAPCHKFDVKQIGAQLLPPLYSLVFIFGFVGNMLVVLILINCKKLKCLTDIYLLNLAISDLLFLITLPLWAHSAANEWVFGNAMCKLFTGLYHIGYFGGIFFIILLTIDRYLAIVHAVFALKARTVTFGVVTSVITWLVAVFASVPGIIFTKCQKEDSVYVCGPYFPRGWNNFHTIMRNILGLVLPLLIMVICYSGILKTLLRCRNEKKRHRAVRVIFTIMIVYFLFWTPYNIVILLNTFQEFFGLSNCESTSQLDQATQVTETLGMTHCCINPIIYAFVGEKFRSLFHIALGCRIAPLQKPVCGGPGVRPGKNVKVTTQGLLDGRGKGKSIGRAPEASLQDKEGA

[22] = Kinetic solubility of the compound by chemiluminescent nitrogen detection assay; format: physicochemical; conditions: read-out: Kinetic_solubility
[23] = species on record: Oryctolagus cuniculus; test: Cardiotoxicity in rabbit assessed as effect on conduction; format: toxicity
[24] = Equilibrium solubility of the compound in water after 24 hrs by HPLC analysis; format: physicochemical; summary of the method: as §1
[25] = Equilibrium solubility of the compound in Britton-Robinson buffer at pH 8 after 24 hrs by HPLC analysis; format: physicochemical; summary of the method: as §2
[26] = Dissociation constant, pKa of the compound; format: physicochemical
[27] = Oral bioavailability in CD rat at 10 mg/kg administered as suspension; format: ADME, organism-based; conditions: in vivo
[28] = Chemical stability of the compound in PBS using DMSO at pH 7.4 after 100 hrs by NMR analysis; format: physicochemical; conditions: buffer, pH 7.4, 100 h
[29] = molecular target: T3, C-X-C chemokine receptor type 1 (Homo sapiens, UniProt P25024); test: Antagonist activity at CXCR1 receptor (unknown origin) by [35S]GTPgammaS binding assay; format: functional
T3 sequence (P25024 whole entry): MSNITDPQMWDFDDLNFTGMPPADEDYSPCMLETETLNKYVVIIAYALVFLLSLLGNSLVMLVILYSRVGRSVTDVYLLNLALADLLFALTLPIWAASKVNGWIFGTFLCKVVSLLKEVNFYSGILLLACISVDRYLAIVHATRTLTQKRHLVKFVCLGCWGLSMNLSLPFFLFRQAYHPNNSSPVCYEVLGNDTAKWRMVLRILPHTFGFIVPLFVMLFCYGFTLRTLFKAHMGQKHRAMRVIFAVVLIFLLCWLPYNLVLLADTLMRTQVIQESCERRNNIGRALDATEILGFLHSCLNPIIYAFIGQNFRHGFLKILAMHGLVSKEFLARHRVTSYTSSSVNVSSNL

Structure (SMILES): COc1cccc2c1c(NS(=O)(=O)c1ccc(Cl)s1)nn2Cc1cccc(CNC(=O)C(C)(C)O)c1
- Activity [1]: Non-toxic
- half-life [2]: 2.5 h
- solubility thermodynamic at 24 h [3]: 23 µg/mL (≈ 41.9 µM)
- Activity [4]: Non-toxic
- IC50 [5]: > 10 µM
- IC50 [6]: 6.31 µM
- solubility thermodynamic at 24 h [7]: 1 µg/mL (≈ 1.82 µM)
- bioavailability [8]: 97%
- solubility thermodynamic at 24 h [9]: 10 µg/mL (≈ 18.2 µM)
- solubility thermodynamic at 24 h [10]: 3 µg/mL (≈ 5.46 µM)
- Activity [11]: Non-toxic
- solubility kinetic [12]: > 270 µg/mL
- Activity [13]: Non-toxic
- Activity [14]: Non-toxic
- IC50 [15]: > 10 µM
- fraction unbound [16]: ≤ 0.01
- Activity [17]: Non-toxic
- IC50 [18]: > 10 µM
- solubility thermodynamic at 24 h [19]: 1320 µg/mL (≈ 2410 µM)
- fraction unbound [20]: 0.01
- IC50 [21]: > 10 µM
- solubility kinetic [22]: ≥ 162 µg/mL
- Activity [23]: Non-toxic
- solubility thermodynamic at 24 h [24]: 57 µg/mL (≈ 104 µM)
- solubility thermodynamic at 24 h [25]: 56 µg/mL (≈ 102 µM)
- pKa [26]: 6.54
- bioavailability [27]: 80%
- Stability [28]: Stable
- IC50 [29]: > 10 µM

Reference: ChEMBL document CHEMBL2321840, “Synthesis and structure-activity relationships of indazole arylsulfonamides as allosteric CC-chemokine receptor 4 (CCR4) antagonists” (J Med Chem, 2013)
